In ChEMBL document CHEMBL5653631, “A Potent and Selective ULK1 Inhibitor Suppresses Autophagy and Sensitizes Cancer Cells to Nutrient Stress” (iScience, 2018):
Blank lines part the entries; values can stand above or below the molecule they belong to.

Legend:
[1] = target: Fibroblast growth factor receptor 4 (Homo sapiens) (UniProt P22455); test: Inhibition of human recombinant FGFR4 at 500 nM in presence of ATP by radiometric assay relative to control
[2] = target: Interleukin-1 receptor-associated kinase 1 (Homo sapiens) (UniProt P51617); test: Inhibition of human recombinant IRAK1 at 500 nM in presence of ATP by radiometric assay relative to control
[3] = target: T1, Phosphorylase b kinase gamma catalytic chain, liver/testis isoform (Homo sapiens) (UniProt P15735); test: Inhibition of human recombinant PHKg2 at 500 nM related to control ULK1
T1 sequence (whole entry): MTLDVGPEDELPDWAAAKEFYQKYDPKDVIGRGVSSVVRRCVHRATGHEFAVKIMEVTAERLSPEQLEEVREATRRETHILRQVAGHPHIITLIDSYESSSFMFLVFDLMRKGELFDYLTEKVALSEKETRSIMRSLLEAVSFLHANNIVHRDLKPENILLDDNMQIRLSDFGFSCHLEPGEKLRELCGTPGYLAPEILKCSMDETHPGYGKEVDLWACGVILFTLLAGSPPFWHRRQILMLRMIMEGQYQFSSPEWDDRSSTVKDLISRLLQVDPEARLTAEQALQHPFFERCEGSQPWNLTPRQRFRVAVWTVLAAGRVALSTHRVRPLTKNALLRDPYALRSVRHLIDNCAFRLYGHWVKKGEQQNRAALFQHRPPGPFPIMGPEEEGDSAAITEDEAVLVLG

[4] = target: Cyclin-dependent kinase 6 (Homo sapiens) (UniProt Q00534); test: Inhibition of human recombinant CDK6 at 15 nM in presence of ATP by radiometric assay relative to control
[5] = target: Tyrosine-protein kinase Fes/Fps (Homo sapiens) (UniProt P07332); test: Inhibition of human recombinant FES at 15 nM in presence of ATP by radiometric assay relative to control
[6] = target: Serine/threonine-protein kinase PAK 4 (Homo sapiens) (UniProt O96013); test: Inhibition of human recombinant PAK4 at 15 nM in presence of ATP by radiometric assay relative to control
[7] = target: T2, Cytoplasmic tyrosine-protein kinase BMX (Homo sapiens) (UniProt P51813); test: Inhibition of human recombinant BMX at 15 nM related to control ULK1
T2 sequence (whole entry): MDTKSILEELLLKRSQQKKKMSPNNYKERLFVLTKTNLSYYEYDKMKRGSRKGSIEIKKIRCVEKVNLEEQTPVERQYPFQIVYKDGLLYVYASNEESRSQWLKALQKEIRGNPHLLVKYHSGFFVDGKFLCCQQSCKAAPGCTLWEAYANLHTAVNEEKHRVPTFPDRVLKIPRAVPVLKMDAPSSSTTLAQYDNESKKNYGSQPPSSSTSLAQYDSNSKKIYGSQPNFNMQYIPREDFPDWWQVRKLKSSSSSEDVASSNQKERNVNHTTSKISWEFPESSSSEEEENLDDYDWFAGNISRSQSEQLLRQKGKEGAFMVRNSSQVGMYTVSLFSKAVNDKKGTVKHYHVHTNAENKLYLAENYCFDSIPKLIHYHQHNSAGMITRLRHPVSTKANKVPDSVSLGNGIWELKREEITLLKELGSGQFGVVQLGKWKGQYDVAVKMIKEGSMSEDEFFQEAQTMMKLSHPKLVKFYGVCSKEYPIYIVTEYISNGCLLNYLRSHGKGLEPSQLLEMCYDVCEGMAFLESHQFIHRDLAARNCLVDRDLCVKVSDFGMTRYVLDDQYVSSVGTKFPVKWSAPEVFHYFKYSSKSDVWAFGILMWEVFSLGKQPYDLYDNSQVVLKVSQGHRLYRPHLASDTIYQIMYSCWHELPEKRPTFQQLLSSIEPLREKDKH

[8] = target: Bone morphogenetic protein receptor type-1B (Homo sapiens) (UniProt O00238); test: Inhibition of human recombinant BMPR1B at 40 nM in presence of ATP by radiometric assay relative to control
Procedure, shortened: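 Part of a radiometric in vitro activity panel of 327 recombinant human kinases. Each kinase was tested in duplicate at one inhibitor concentration. Activity remaining was expressed as a percentage of the vehicle control, and percent inhibition was taken as 100 minus that value.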

[9] = target: T3, Dual specificity protein kinase TTK (Homo sapiens) (UniProt P33981); test: Inhibition of human recombinant TTK at 40 nM in presence of ATP by radiometric assay relative to control
T3 sequence (whole entry): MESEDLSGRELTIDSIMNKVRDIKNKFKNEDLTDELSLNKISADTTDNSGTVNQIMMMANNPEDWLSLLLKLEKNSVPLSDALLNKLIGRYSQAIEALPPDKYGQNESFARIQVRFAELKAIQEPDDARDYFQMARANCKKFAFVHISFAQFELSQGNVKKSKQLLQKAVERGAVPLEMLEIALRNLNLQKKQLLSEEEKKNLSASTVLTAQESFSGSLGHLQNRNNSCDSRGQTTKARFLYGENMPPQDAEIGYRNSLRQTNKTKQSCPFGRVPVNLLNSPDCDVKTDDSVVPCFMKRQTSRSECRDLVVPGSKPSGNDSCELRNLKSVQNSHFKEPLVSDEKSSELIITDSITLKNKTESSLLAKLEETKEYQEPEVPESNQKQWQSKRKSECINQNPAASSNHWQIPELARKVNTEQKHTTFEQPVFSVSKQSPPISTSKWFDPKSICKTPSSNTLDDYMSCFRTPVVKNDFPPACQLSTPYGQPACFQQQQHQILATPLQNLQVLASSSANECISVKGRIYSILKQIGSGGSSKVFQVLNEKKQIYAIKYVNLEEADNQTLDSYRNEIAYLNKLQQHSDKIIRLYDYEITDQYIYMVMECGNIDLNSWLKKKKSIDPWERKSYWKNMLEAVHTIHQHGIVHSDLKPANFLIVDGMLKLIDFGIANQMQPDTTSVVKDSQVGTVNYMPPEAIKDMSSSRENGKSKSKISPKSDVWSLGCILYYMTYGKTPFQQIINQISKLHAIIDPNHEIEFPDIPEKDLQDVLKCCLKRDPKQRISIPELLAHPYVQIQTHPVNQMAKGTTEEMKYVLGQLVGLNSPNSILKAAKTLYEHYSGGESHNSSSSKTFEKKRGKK

[10] = target: 3-phosphoinositide-dependent protein kinase 1 (Homo sapiens) (UniProt O15530); test: Inhibition of human recombinant PDK1 at 40 nM related to control ULK1
Sequence of 3-phosphoinositide-dependent protein kinase 1 (Homo sapiens) (O15530 whole entry, looked up): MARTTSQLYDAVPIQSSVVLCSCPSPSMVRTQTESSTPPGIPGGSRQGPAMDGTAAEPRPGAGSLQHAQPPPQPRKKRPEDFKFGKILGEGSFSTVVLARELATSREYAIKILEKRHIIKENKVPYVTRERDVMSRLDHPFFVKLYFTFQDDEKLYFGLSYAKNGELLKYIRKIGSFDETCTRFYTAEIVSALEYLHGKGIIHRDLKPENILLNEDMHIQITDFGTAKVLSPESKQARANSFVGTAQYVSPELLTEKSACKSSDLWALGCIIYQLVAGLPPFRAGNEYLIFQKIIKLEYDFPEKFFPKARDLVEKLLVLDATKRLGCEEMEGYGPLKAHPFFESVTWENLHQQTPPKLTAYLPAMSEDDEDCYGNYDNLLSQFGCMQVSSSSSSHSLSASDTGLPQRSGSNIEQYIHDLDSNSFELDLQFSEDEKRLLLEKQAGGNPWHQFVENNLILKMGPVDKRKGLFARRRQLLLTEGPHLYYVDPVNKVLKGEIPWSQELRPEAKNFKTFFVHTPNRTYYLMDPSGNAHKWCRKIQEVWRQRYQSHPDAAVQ

Sequence of Serine/threonine-protein kinase PAK 4 (Homo sapiens) (O96013 whole entry, looked up): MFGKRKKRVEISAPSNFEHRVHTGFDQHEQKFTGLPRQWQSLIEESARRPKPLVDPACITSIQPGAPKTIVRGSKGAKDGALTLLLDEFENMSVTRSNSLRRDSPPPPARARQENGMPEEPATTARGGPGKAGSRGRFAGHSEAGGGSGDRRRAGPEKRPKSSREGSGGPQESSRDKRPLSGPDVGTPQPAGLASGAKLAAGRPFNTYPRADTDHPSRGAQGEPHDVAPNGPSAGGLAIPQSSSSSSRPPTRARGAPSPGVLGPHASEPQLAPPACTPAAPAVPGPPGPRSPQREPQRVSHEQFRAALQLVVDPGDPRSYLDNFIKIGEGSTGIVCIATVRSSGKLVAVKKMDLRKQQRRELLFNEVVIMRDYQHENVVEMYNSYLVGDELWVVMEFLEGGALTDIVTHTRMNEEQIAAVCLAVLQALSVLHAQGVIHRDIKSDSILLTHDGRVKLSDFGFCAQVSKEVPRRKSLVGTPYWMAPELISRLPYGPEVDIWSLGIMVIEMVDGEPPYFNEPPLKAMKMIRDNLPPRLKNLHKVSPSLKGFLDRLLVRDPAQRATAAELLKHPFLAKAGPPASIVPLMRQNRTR
Sequence of Tyrosine-protein kinase Fes/Fps (Homo sapiens) (P07332 whole entry): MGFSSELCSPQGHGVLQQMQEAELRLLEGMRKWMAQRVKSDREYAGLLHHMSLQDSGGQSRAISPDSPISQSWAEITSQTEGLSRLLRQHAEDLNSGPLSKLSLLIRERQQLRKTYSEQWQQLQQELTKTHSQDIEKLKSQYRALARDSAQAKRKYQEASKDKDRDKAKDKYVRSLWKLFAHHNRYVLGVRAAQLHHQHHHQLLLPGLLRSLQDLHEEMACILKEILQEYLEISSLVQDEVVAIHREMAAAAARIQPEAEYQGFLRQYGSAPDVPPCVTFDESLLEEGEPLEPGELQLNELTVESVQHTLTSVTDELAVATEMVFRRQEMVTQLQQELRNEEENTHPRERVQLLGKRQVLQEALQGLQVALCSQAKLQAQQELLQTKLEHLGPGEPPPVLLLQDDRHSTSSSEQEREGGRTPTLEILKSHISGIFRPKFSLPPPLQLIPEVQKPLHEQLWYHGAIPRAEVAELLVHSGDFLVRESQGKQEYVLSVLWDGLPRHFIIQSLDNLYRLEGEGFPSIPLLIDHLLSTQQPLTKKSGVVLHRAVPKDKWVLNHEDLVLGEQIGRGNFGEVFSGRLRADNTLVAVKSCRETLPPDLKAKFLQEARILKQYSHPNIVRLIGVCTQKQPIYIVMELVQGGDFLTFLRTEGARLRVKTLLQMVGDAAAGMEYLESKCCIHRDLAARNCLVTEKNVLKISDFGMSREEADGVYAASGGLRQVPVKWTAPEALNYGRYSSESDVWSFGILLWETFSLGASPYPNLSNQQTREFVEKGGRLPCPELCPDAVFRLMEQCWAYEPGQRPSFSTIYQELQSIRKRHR
Sequence of Fibroblast growth factor receptor 4 (Homo sapiens) (P22455 22-802 limits assumed): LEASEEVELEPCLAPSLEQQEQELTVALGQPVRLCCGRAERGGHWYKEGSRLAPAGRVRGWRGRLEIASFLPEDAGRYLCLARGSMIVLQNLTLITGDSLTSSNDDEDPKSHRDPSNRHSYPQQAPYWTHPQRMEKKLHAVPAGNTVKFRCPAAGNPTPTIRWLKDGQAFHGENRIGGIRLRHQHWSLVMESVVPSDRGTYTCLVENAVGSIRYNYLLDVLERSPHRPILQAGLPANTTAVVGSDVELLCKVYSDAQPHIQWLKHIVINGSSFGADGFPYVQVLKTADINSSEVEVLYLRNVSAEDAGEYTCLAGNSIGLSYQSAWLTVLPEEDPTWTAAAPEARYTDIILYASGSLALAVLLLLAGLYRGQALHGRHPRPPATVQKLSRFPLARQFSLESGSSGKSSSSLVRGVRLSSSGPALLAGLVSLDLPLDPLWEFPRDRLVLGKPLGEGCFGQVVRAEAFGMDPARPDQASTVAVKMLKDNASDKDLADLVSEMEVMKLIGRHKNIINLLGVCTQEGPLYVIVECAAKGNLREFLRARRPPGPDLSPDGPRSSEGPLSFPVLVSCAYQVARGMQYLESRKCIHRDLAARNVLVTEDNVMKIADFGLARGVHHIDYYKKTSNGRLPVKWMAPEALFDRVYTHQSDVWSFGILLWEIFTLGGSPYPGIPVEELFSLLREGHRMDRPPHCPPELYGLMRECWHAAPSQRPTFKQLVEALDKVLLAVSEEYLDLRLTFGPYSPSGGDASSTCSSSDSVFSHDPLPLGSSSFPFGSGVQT
Sequence of Cyclin-dependent kinase 6 (Homo sapiens) (Q00534 whole entry): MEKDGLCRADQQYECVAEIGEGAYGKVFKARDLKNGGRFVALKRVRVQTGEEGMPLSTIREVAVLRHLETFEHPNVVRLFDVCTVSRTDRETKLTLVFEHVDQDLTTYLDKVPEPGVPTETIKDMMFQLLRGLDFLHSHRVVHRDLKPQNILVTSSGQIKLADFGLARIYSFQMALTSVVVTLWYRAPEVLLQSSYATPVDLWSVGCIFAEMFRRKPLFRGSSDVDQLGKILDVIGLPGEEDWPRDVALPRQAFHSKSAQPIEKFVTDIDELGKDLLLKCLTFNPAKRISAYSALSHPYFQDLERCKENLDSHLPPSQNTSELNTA
Sequence of Bone morphogenetic protein receptor type-1B (Homo sapiens) (O00238 whole entry): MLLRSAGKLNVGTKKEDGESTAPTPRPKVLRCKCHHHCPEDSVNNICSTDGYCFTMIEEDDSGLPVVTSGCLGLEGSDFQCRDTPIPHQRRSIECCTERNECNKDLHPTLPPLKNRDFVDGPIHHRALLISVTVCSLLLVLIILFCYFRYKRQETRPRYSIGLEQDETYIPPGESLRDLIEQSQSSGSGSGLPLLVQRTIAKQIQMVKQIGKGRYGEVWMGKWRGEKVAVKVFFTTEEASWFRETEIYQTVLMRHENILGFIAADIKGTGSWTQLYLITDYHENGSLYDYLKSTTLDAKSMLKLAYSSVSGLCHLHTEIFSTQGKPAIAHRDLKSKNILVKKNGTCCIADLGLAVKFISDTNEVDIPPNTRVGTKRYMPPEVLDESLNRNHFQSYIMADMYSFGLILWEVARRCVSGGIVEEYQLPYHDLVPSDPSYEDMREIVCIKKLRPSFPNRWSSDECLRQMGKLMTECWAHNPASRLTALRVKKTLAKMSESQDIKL
Sequence of Interleukin-1 receptor-associated kinase 1 (Homo sapiens) (P51617 whole entry, looked up, canonical isoform): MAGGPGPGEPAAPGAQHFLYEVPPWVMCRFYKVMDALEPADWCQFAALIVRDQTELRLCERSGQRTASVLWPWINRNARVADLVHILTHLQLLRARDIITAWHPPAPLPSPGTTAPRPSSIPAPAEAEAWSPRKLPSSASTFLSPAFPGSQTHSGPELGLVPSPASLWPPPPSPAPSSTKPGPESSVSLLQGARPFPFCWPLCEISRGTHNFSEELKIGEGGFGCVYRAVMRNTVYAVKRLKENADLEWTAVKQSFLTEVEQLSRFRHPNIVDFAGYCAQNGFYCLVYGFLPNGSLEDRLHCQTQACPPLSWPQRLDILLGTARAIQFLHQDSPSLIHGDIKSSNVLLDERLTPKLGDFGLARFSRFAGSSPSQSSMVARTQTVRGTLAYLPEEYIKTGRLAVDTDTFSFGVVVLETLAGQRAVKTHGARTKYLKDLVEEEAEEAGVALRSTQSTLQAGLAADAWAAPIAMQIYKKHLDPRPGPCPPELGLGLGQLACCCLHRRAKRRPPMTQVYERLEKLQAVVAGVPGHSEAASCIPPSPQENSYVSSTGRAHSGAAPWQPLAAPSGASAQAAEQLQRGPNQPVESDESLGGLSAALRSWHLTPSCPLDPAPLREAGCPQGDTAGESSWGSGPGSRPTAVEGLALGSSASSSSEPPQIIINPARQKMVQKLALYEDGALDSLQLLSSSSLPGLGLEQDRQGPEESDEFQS

- inhibition [1]: 10%
- inhibition [2]: 15%
- fold change (FC) [3]: 0
SMILES: CNC(=O)c1ccccc1Oc1nc(Nc2cc(OC)c(OC)c(OC)c2)ncc1Br

- inhibition [4]: 8%
- inhibition [5]: 0%
- inhibition [6]: 0%
- fold change (FC) [7]: 0.07
SMILES: CC(C)[C@H](NC(=O)c1cc(-c2cnn3cc(-c4ccc(OCCN5CCCCC5)cc4)cnc23)cs1)C(F)(F)F

- inhibition [8]: 0%
- inhibition [9]: 33%
- fold change (FC) [10]: 0
SMILES: O=C(N[C@@H](C1CC1)C(F)(F)F)c1cc(-c2cnn3cc(-c4ccc(F)cc4)cnc23)cs1
